From ChEMBL document CHEMBL4706622, “Comparative study between the anti-P. falciparum activity of triazolopyrimidine, pyrazolopyrimidine and quinoline derivatives and the identification of new PfDHODH inhibitors” (Eur J Med Chem, 2021) come the findings set out here.

pIC50: −log10 of the molar value. Bounds are passed on as bounds.

Series [1] in a line: Inhibition of Plasmodium falciparum DHODH (159- 569 aa) expressed in Escherichia coli BL21(DE3) cells assessed as 2,6-dichloroindophenol reduction by colorimetric method. An outline of the steps: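 Second-stage PfDHODH IC50 determination from concentration–response curves, run only on compounds giving ≥80% inhibition at 50 µM in the single-point screen. PfDHODH final concentration was 50 nM. IC50 was not assigned where substrate consumption could not be measured at some concentrations on the curve.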

Series [2] concerns the target Dihydroorotate dehydrogenase (quinone), mitochondrial (Homo sapiens) (UniProt Q02127). As to the kind of experiment: Inhibition of human DHODH assessed as 2,6-dichloroindophenol reduction at 50 uM by colorimetric method. An outline of the steps:
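First-stage HsDHODH screen at a single compound concentration of 50 µM, reported as % inhibition. It was run in parallel with the PfDHODH screen.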

The test system of another series is Plasmodium falciparum. The series can be described thus: Antimalarial activity against CQ-sensitive Plasmodium falciparum 3D7 infected in erythrocytes by SYBR Green dye based fluorescence assay. Format: functional, organism-based.
Series [3] can be described thus: Selectivity index, ratio of IC50 for cytotoxicity against human HepG2 cells to IC50 for antimalarial activity against Plasmodium falciparum 3D7. Conditions: read-out: Ratio IC50. Format: toxicity, cell-based.
Another series concerns HepG2. The series can be described thus: Cytotoxicity against human HepG2 cells assessed as cell viability after 72 hrs by MTT assay. Conditions: HepG2, 72 h. The series is classed as cell-based. For orientation: Tetrazolium assays rely on reduction of a dye to a coloured formazan, in cell work by metabolically active cells.

Dihydroorotate dehydrogenase (quinone), mitochondrial (Homo sapiens), sequence (Q02127 whole entry): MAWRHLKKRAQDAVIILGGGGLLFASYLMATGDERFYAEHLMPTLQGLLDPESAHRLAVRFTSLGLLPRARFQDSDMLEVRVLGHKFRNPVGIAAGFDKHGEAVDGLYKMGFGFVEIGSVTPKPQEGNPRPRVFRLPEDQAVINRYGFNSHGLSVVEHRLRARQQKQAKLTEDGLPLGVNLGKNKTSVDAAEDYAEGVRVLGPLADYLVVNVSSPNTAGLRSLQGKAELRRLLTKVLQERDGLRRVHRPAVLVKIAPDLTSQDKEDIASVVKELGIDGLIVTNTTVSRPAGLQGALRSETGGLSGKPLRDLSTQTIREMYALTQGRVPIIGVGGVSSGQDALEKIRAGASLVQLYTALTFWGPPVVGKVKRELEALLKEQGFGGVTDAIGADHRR

For orientation: pIC50 means the negative decadic logarithm of the IC50, by convention in mol/L. A word on the inhibition: it is how much of the control response was suppressed. As to `Cc1cc(Nc2ccc(S(=O)(=O)Nc3ccc(Cl)cc3)cc2)n2ncnc2n1`, the pIC50 in series [1] is under 4.30; with Plasmodium falciparum, 5.52; in the series on HepG2, 4.04. Further, the inhibition in series [2] was 0%. The selectivity ratio in series [3] was over 31.
Regarding `COc1ccc(NS(=O)(=O)c2ccc(Nc3cc(C)nc4ncnn34)cc2)cc1`, the pIC50 in series [1] is under 4.30; with Plasmodium falciparum, 5.40; in the series with HepG2, 4.34. The inhibition in series [2] turned out to be 0%. Also, the selectivity ratio in series [3] is over 13.
As for `COc1ccc(NS(=O)(=O)c2ccc(Nc3ccnc4cc(Cl)ccc34)cc2)cc1`, the negative-log IC50 (pIC50) was 5.55 with Plasmodium falciparum and 4.04 in the series with HepG2. In series [3], the selectivity ratio was over 33.
As to `Cc1cc(Nc2ccc(S(=O)(=O)Nc3ccccc3)cc2)n2ncnc2n1`, the figures for the negative-log IC50 (pIC50) (in series [1]; in the series on Plasmodium falciparum; with HepG2) were 6.10, 5.04 and 3.44, respectively. Also, the inhibition in series [2] turned out to be 0%. Further, the selectivity ratio in series [3] is over 40.
Turning to `Cc1cc(Nc2ccc(S(=O)(=O)Nc3ccc4ccccc4c3)cc2)n2nc(C(F)(F)F)nc2n1`, the negative-log IC50 (pIC50) is 6.66 in series [1], 7.30 with Plasmodium falciparum and under 4.00 in the series with HepG2. Besides, in series [2], the inhibition was 0%. The selectivity ratio in series [3] was over 2000.
As for `Cc1ccc(NS(=O)(=O)c2ccc(Nc3ccnc4cc(Cl)ccc34)cc2)cc1`, the figures for the pIC50 with Plasmodium falciparum and in the series on HepG2 were 6.01 and 4.04, respectively. In addition, in series [3], the selectivity ratio is over 95.
In the case of `CCN(CC)CCCC(C)Nc1ccnc2cc(Cl)ccc12` (stereo not given) [CHLOROQUINE], the negative logarithm of the IC50 (pIC50) in the series with HepG2 was 3.42.
In the case of `Cc1cc(Nc2ccc(S(=O)(=O)Nc3ccc(C(F)(F)F)cc3)cc2)n2nc(C)nc2n1`, the pIC50 in series [1] is 6.22; with Plasmodium falciparum, 6.41; in the series with HepG2, 3.90. Besides, the inhibition in series [2] worked out at 0%. Moreover, in series [3], the selectivity ratio turned out to be 321.
Take `O=S(=O)(Nc1ccc(F)cc1)c1ccc(Nc2ccnc3cc(Cl)ccc23)cc1`: the negative logarithm of the IC50 (pIC50) is 5.34 in the series on Plasmodium falciparum and 4.04 with HepG2. Besides, the selectivity ratio in series [3] was over 21.
As to `Cc1cc(Nc2ccc(S(=O)(=O)Nc3ccc(Cl)cc3)cc2)n2nc(C)nc2n1`, the pIC50 in series [1] is 6.22; with Plasmodium falciparum it was 6.10; in the series on HepG2, under 4.30. Moreover, the inhibition in series [2] worked out at 0%. The selectivity ratio in series [3] was over 62.5.
In the case of `Cc1cc(Nc2ccc(S(=O)(=O)Nc3ccc(Cl)cc3)cc2)n2nc(C(F)(F)F)nc2n1`, the figures for the pIC50 (in series [1]; with Plasmodium falciparum; with HepG2) were 7.10, 6.40 and 4.33, respectively. Also, in series [2], the inhibition came to 0%. The selectivity ratio in series [3] was over 123.
Consider `O=S(=O)(Nc1ccccc1)c1ccc(Nc2ccnc3cc(Cl)ccc23)cc1`, for which the pIC50 in the series with Plasmodium falciparum is 5.70; with HepG2, 4.04. The selectivity ratio in series [3] is over 46.
Take `Cc1ccc(NS(=O)(=O)c2ccc(Nc3cc(C)nc4nc(C)nn34)cc2)cc1`: the pIC50 in series [1] was 6.52; with Plasmodium falciparum, 6.04; in the series on HepG2, 3.96. In series [2], the inhibition was found to be 0%. Moreover, the selectivity ratio in series [3] came to 121.
In the case of `C[C@H]1[C@H](OC(=O)CCC(=O)O)O[C@@H]2O[C@@]3(C)CC[C@H]4[C@H](C)CC[C@@H]1[C@@]24OO3` [ARTESUNATE], the negative logarithm of the IC50 (pIC50) is 8.05 in the series on Plasmodium falciparum and 3.57 in the series with HepG2. For the same compound, the selectivity ratio in series [3] was determined as 29700.
As for `O=S(=O)(Nc1ccc2ccccc2c1)c1ccc(Nc2ccnc3cc(Cl)ccc23)cc1`, the results for the pIC50 in the series on Plasmodium falciparum and in the series with HepG2 were 6.05 and 4.89, respectively. In addition, the selectivity ratio in series [3] was determined as 15.1.
For the compound `O=S(=O)(Nc1ccc(Cl)cc1)c1ccc(Nc2ccnc3cc(Cl)ccc23)cc1`, the figures for the negative-log IC50 (pIC50) in the series on Plasmodium falciparum and in the series on HepG2 were 5.77 and 4.03, respectively. Besides, the selectivity ratio in series [3] is over 56.
Regarding `O=S(=O)(Nc1ccc(C(F)(F)F)cc1)c1ccc(Nc2ccnc3cc(Cl)ccc23)cc1`, the values for the pIC50 in the series on Plasmodium falciparum and with HepG2 were 5.68 and 4.64, respectively. For the same compound, the selectivity ratio in series [3] was found to be 11.
